Measured values: ChEMBL document CHEMBL1132926, “2-amino-2-oxazolines as subtype selective alpha(2) adrenoceptor agonists” (J Med Chem, 2000)
Activity calls are given as the source filed them. The calls are words filed in the database; no cut-off is given here.

Tests used:
[1] = biological target: T1, Alpha-2A adrenergic receptor (Homo sapiens, UniProt P08913); assay: Inhibitory constant against human Alpha-2A adrenergic receptor expressed in LM(tk-) cells using [3H]rauwolscine; assay type: cell-based
T1 sequence (P08913 whole entry): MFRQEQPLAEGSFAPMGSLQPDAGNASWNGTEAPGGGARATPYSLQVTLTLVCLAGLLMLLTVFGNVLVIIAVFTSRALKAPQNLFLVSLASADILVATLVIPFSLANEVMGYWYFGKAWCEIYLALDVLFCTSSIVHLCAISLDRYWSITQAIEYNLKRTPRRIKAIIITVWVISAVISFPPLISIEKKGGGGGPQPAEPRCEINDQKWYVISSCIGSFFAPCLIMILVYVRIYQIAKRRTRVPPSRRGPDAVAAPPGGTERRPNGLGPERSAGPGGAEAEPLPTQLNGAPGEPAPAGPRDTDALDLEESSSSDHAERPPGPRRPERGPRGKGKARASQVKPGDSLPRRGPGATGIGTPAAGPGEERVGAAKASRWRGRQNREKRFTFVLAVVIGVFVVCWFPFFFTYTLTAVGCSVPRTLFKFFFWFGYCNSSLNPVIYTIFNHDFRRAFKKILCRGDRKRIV
Outline: (§1)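 Equilibrium competition binding against [3H]rauwolscine on membranes from cultured cells stably transfected with cloned human alpha2 subtypes: alpha2A and alpha2C in LM(tk-) cells, alpha2B in Y-1 cells. Equilibrium inhibition constants were estimated by nonlinear regression and reported as pKi.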

[2] = biological target: T2, Alpha-2B adrenergic receptor (Homo sapiens, UniProt P18089); assay: Inhibitory constant against human Alpha-2B adrenergic receptor expressed in Y-1 cells using [3H]rauwolscine; assay type: cell-based; outline: as §1
T2 sequence (P18089 whole entry): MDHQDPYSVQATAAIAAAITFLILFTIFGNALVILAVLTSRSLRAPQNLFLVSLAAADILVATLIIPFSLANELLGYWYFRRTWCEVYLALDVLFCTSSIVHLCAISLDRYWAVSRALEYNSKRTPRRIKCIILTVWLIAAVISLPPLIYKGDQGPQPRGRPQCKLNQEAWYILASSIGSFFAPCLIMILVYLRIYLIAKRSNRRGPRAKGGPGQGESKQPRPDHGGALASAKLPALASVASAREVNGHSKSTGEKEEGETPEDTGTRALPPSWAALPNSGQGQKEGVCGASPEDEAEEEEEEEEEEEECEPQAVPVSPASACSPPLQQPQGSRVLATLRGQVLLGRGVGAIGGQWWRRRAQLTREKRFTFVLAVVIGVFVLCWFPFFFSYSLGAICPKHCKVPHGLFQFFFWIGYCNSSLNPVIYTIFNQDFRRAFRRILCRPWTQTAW

[3] = biological target: T3, Alpha-2C adrenergic receptor (Homo sapiens) (UniProt P18825); assay: Alpha2c receptor agonism measured as ability to inhibit forskolin-stimulated synthesis of cAMP; NA=not active (IA< 0.3); assay type: functional
T3 sequence (whole entry): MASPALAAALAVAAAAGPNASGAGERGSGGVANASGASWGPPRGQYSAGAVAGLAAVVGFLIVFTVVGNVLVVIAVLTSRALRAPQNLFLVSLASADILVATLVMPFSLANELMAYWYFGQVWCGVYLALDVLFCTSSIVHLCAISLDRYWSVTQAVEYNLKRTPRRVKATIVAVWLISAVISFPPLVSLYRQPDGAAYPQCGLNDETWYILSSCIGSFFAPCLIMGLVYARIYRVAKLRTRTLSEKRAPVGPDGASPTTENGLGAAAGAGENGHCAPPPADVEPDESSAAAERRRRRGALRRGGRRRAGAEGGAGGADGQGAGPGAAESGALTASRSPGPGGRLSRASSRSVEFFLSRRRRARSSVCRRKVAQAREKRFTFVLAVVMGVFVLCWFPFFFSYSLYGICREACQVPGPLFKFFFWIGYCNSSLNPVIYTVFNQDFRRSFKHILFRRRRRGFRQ

[4] = biological target: T4, Alpha-2B adrenergic receptor (Homo sapiens) (UniProt P18089); assay: Alpha-2B adrenergic receptor agonism measured as ability to inhibit forskolin-stimulated synthesis of cAMP; NA=not active (IA< 0.3); assay type: functional
T4 sequence (whole entry): T2 sequence (P18089 whole entry)

[5] = biological target: T5, Alpha-2C adrenergic receptor (Homo sapiens, UniProt P18825); assay: Inhibitory constant, using [3H]rauwolscine in LM(tk-) cells stably transfected with cloned human Alpha-2C adrenergic receptor; assay type: cell-based; outline: as §1
T5 sequence (P18825 whole entry): T3 sequence (whole entry)

[6] = biological target: T6, Alpha-2A adrenergic receptor (Homo sapiens) (UniProt P08913); assay: Alpha-2A adrenergic receptor agonism measured as ability to inhibit forskolin-stimulated synthesis of cAMP; NA=not active; assay type: functional
T6 sequence (whole entry): T1 sequence (P08913 whole entry)

[7] = biological target: T5, Alpha-2C adrenergic receptor; assay: (§2) Alpha2c receptor agonism measured as ability to inhibit forskolin-stimulated synthesis of cAMP; assay type: functional
[8] = biological target: T1, Alpha-2A adrenergic receptor; assay: Alpha-2A adrenergic receptor agonism measured as ability to inhibit forskolin-stimulated synthesis of cAMP; assay type: functional
[9] = biological target: T4, Alpha-2B adrenergic receptor (Homo sapiens); assay: Alpha2b receptor agonism measured as ability to inhibit forskolin-stimulated synthesis of cAMP; NA=not active; assay type: functional
[10] = biological target: T3, Alpha-2C adrenergic receptor (Homo sapiens); assay: Alpha2c receptor agonism measured as ability to inhibit forskolin-stimulated synthesis of cAMP; NA=not active; assay type: functional
[11] = biological target: T4, Alpha-2B adrenergic receptor (Homo sapiens); assay: Alpha-2B adrenergic receptor agonism measured as ability to inhibit forskolin-stimulated synthesis of cAMP; NA=not active; assay type: functional
[12] = biological target: T4, Alpha-2B adrenergic receptor (Homo sapiens); assay: Alpha2b receptor agonism measured as ability to inhibit forskolin-stimulated synthesis of cAMP;NA=not active; assay type: functional
[13] = biological target: T5, Alpha-2C adrenergic receptor; assay: Alpha-2C adrenergic receptor agonism measured as ability to inhibit forskolin-stimulated synthesis of cAMP; assay type: functional
[14] = biological target: T5, Alpha-2C adrenergic receptor; assay: Inhibitory constant determined using [3H]rauwolscine in LM(tk-) cells stably transfected with cloned human Alpha-2C adrenergic receptor; assay type: cell-based; outline: as §1
[15] = biological target: T2, Alpha-2B adrenergic receptor; assay: (§3) Alpha-2B adrenergic receptor agonism measured as ability to inhibit forskolin-stimulated synthesis of cAMP; assay type: functional
[16] = biological target: T6, Alpha-2A adrenergic receptor (Homo sapiens); assay: Alpha2a receptor agonism measured as ability to inhibit forskolin-stimulated synthesis of cAMP; assay type: functional
[17] = biological target: T3, Alpha-2C adrenergic receptor (Homo sapiens); assay: as §2; assay type: functional
[18] = biological target: T4, Alpha-2B adrenergic receptor (Homo sapiens); assay: as §3; assay type: functional
[19] = biological target: T3, Alpha-2C adrenergic receptor (Homo sapiens); assay: Alpha-2C adrenergic receptor agonism measured as ability to inhibit forskolin-stimulated synthesis of cAMP; NA=not active; assay type: functional

| Ki [1] [nM] | Ki [2] [nM] | Ki [5] [nM] | alpha-2A agonist activity [6] | EC50 [7] [nM] | EC50 [8] [nM] | NA [11] | SMILES | further results |
| --- | --- | --- | --- | --- | --- | --- | --- | --- |
| 20.9 | 40.7 | 66.1 | inactive |  |  |  | c1ccc(C[C@H]2CCCC[C@@H]2NC2=NCCO2)cc1 | NA [3]: inactive; NA [4]: inactive |
| 1.45 | 6.92 | 10.7 |  |  |  | inactive | c1ccc(CC[C@H]2CCCC[C@@H]2NC2=NCCO2)cc1 | NA [10]: inactive; NA [6]: inactive |
| 2.95 | 5.89 |  |  |  | 1.62 |  | CCC[C@H]1CCCC[C@@H]1NC1=NCCO1 | EC50 [13]: 4.07 nM; Ki [14]: 24.5 nM; EC50 [15]: 9.33 nM |
| 15.1 | 32.4 | 32.4 | inactive | 26.9 |  | inactive | c1ccc(CCC[C@H]2CCCC[C@@H]2NC2=NCCO2)cc1 |  |
| 18.2 | 22.4 | 52.5 | inactive |  |  | inactive | c1ccc([C@H]2CCCC[C@@H]2NC2=NCCO2)cc1 | NA [19]: inactive |

Further lines, the compound ahead of its results:

| SMILES | Ki [1] [nM] | Ki [2] [nM] | Ki [5] [nM] | alpha-2A agonist activity [6] | EC50 [7] [nM] | EC50 [8] [nM] | NA [11] | further results |
| --- | --- | --- | --- | --- | --- | --- | --- | --- |
| c1ccc(CCC[C@H]2C3CCC(C3)[C@H]2NC2=NCCO2)cc1 (some centres not stated) | 30.9 | 141 | 123 |  | 60.3 | 34.7 |  | NA [9]: inactive |
| C(=C\c1ccccc1)/C[C@H]1C2CCC(C2)[C@H]1NC1=NCCO1 (some centres not stated) | 15.8 | 102 | 85.1 |  | 2 | 70.8 |  | NA [9]: inactive |
| c1ccc(C[C@H]2C3CCC(C3)[C@H]2NC2=NCCO2)cc1 (some centres not stated) | 13.8 | 40.7 | 79.4 | inactive | 13.8 |  |  | NA [12]: inactive |
| CCC[C@H]1C2CCC(C2)[C@H]1NC1=NCCO1 (some centres not stated) | 28.2 | 91.2 | 123 |  | 21.4 | 11 |  | Intrinsic activity [16]: 0.9; Intrinsic activity [17]: 0.9; Intrinsic activity [18]: 0.4; EC50 [15]: 562 nM |
